Measured values as given in ChEMBL document CHEMBL4689842, “EUbOPEN Chemogenomics Library wave 1” (2021).

Legend:
HEK-293T = assay: Multiplex assay against HEK293T; type: toxicity, cell-based; conditions: human;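 for Population Tubulin-Different-Phenotype (%): share of the cells with healthy nuclei that show this phenotype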
Summary of the method: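 Four dyes were applied at seeding to live cells: Hoechst33342, BioTracker Green Microtubule Cytoskeleton Dye, MitoTracker Red and Annexin V Alexa Fluor 680. Imaging after compound addition used a CQ1 microscope at 37°C and 5% CO2. CellPathfinder machine-learning gating then sorted cells into Hoechst high-intensity objects or normal cells, normal cells into healthy, pyknosed or fragmented nuclei, and pyknosed cells into mitotic or apoptotic, with tubulin, mitochondrial-mass and membrane-permeability phenotypes given as per cents of healthy-nucleus cells.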

Fibroblast = assay: Incucyte cell viability with human fibroblast; type: toxicity, cell-based; conditions: 10 µM, compound concentration 10 uM; note: filed as whole numbers so only -1 and 0 and 1 occur
[1] = 12 h, 1 µM, compound concentration 1 uM, replicate 1
[2] = 12 h, 1 µM, compound concentration 1 uM, replicate 2
[3] = 12 h, 10 µM, compound concentration 10 uM, replicate 1
[4] = 12 h, 10 µM, compound concentration 10 uM, replicate 2
[5] = 24 h, 1 µM, compound concentration 1 uM, replicate 1
[6] = 24 h, 1 µM, compound concentration 1 uM, replicate 2
[7] = 24 h, 10 µM, compound concentration 10 uM, replicate 1
[8] = 24 h, 10 µM, compound concentration 10 uM, replicate 2

## Cc1ccc(NC(=O)Nc2cc(C(F)(F)F)ccc2F)cc1Nc1ccc2c(c1)NC(=O)/C2=C\c1ccc[nH]1
HEK-293T; [1]
  Population Apoptotic (%): 13%
  Population Fragmented Nuclei (%): 19%
  Population Healthy Nuclei (%): 28%
  Population Hoechst High Intensity Objects (%): 16%
  Population Membrane Permeable-Phenotype (%): 59%
  Population Mitochondria Different-Phenotype (%): 0%
  Population Mitotic Cells (%): 86%
  Population Normal (%): 83%
  Population Pyknosed Nuclei (%): 51%
  Population Tubulin-Different-Phenotype (%): 28%
  Total Cell Count: 644
HEK-293T; [2]
  Population Apoptotic (%): 2%
  Population Fragmented Nuclei (%): 2%
  Population Healthy Nuclei (%): 83%
  Population Hoechst High Intensity Objects (%): 2%
  Population Mitotic Cells (%): 97%
  Population Normal (%): 97%
  Population Pyknosed Nuclei (%): 13%
  Population Tubulin-Different-Phenotype (%): 50%
  Total Cell Count: 1372
HEK-293T; [3]
  Population Apoptotic (%): 14%
  Population Fragmented Nuclei (%): 10%
  Population Healthy Nuclei (%): 68%
  Population Hoechst High Intensity Objects (%): 6%
  Population Membrane Permeable-Phenotype (%): 1%
  Population Mitochondria Different-Phenotype (%): 3%
  Population Mitotic Cells (%): 85%
  Population Normal (%): 93%
  Population Pyknosed Nuclei (%): 21%
  Population Tubulin-Different-Phenotype (%): 0%
  Total Cell Count: 577
HEK-293T; [4]
  Population Apoptotic (%): 4%
  Population Fragmented Nuclei (%): 7%
  Population Healthy Nuclei (%): 87%
  Population Hoechst High Intensity Objects (%): 2%
  Population Mitochondria Different-Phenotype (%): 5%
  Population Mitotic Cells (%): 95%
  Population Normal (%): 97%
  Population Pyknosed Nuclei (%): 5%
  Population Tubulin-Different-Phenotype (%): 2%
  Total Cell Count: 1471
HEK-293T; [5]
  Population Apoptotic (%): 15%
  Population Fragmented Nuclei (%): 20%
  Population Healthy Nuclei (%): 34%
  Population Hoechst High Intensity Objects (%): 14%
  Population Membrane Permeable-Phenotype (%): 47%
  Population Mitochondria Different-Phenotype (%): 0%
  Population Mitotic Cells (%): 84%
  Population Normal (%): 85%
  Population Pyknosed Nuclei (%): 45%
  Population Tubulin-Different-Phenotype (%): 33%
  Total Cell Count: 618
HEK-293T; [6]
  Population Apoptotic (%): 3%
  Population Fragmented Nuclei (%): 4%
  Population Healthy Nuclei (%): 82%
  Population Hoechst High Intensity Objects (%): 4%
  Population Membrane Permeable-Phenotype (%): 52%
  Population Mitotic Cells (%): 96%
  Population Normal (%): 95%
  Population Pyknosed Nuclei (%): 13%
  Population Tubulin-Different-Phenotype (%): 68%
  Total Cell Count: 1297
HEK-293T; [7]
  Population Apoptotic (%): 14%
  Population Fragmented Nuclei (%): 7%
  Population Healthy Nuclei (%): 82%
  Population Hoechst High Intensity Objects (%): 2%
  Population Membrane Permeable-Phenotype (%): 2%
  Population Mitochondria Different-Phenotype (%): 1%
  Population Mitotic Cells (%): 85%
  Population Normal (%): 97%
  Population Pyknosed Nuclei (%): 10%
  Population Tubulin-Different-Phenotype (%): 1%
  Total Cell Count: 682
HEK-293T; [8]
  Population Apoptotic (%): 0%
  Population Fragmented Nuclei (%): 18%
  Population Healthy Nuclei (%): 79%
  Population Hoechst High Intensity Objects (%): 3%
  Population Membrane Permeable-Phenotype (%): 3%
  Population Mitochondria Different-Phenotype (%): 0%
  Population Mitotic Cells (%): 100%
  Population Normal (%): 96%
  Population Pyknosed Nuclei (%): 2%
  Population Tubulin-Different-Phenotype (%): 2%
  Total Cell Count: 2446
Fibroblast; 0 h, replicate number 1, timepoint 0 hours
  Growth Rate: 0
Fibroblast; 6 h, replicate number 1, timepoint 6 hours
  Growth Rate: 0
Fibroblast; 12 h, replicate number 1, timepoint 12 hours
  Growth Rate: 0
Fibroblast; 18 h, replicate number 1, timepoint 18 hours
  Growth Rate: 0
Fibroblast; 24 h, replicate number 1, timepoint 24 hours
  Growth Rate: 0
